Results on one molecule are retold here after ChEMBL document CHEMBL3425488, “Novel histone deacetylase inhibitors induce growth arrest, apoptosis, and differentiation in sarcoma cancer stem cells” (J Med Chem, 2015).

In general, IC50 refers to the midpoint of a concentration-inhibition curve.

One data set addresses T1, Histone deacetylase 11 (Homo sapiens, UniProt Q96DB2).
T1 sequence (Q96DB2 whole entry): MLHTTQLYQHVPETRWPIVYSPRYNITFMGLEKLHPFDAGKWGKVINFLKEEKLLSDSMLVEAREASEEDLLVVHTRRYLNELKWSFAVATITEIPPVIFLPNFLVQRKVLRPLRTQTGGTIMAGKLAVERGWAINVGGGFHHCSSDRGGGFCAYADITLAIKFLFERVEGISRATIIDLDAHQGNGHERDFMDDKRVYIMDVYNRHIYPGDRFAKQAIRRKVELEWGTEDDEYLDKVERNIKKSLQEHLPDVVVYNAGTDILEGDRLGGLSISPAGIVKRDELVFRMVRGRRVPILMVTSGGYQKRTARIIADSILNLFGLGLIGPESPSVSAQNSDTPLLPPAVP
The data set is described as follows: Inhibition of recombinant HDAC11 (unknown origin) by homogeneous fluorescence release assay.

A further data set addresses T2, Histone deacetylase 8 (Homo sapiens, UniProt Q9BY41).
T2 sequence (Q9BY41 whole entry): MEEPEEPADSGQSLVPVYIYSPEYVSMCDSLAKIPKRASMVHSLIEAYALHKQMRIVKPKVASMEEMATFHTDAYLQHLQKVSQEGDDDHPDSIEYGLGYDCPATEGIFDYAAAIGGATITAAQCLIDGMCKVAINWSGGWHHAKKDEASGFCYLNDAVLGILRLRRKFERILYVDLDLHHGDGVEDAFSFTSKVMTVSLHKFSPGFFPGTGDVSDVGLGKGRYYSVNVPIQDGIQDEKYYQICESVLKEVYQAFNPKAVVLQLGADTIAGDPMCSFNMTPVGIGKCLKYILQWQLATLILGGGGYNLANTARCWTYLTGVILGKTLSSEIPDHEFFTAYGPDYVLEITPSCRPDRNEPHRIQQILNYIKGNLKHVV
Nature of the data set: Inhibition of recombinant HDAC8 (unknown origin) by homogeneous fluorescence release assay.

Data set [1] in a line: Cytotoxicity against human MG63 cells assessed as growth inhibition at 0.5 uM treated for 14 days measured on day 14 post last treatment by Alamar Blue assay. The class given is cell-based. Particulars: mg-63, 336 h. Put shortly:
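MG-63 sarcosphere-derived cells, 10000 seeded, grown in complete α-MEM to 70% confluence. Then kept in mineralization medium (10 mM β-glycerophosphate, 10−8 M dexamethasone, ascorbic acid 2-phosphate) with continuous compound exposure (0.025–0.5 μM) for 14 days. Viability then read by Alamar Blue.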
On the technique in general: Alamar Blue is a resazurin reagent that responds to reducing activity.

The target in data set [2] is T3, Polyamine deacetylase HDAC10 (Homo sapiens, UniProt Q969S8).
T3 sequence (Q969S8 whole entry): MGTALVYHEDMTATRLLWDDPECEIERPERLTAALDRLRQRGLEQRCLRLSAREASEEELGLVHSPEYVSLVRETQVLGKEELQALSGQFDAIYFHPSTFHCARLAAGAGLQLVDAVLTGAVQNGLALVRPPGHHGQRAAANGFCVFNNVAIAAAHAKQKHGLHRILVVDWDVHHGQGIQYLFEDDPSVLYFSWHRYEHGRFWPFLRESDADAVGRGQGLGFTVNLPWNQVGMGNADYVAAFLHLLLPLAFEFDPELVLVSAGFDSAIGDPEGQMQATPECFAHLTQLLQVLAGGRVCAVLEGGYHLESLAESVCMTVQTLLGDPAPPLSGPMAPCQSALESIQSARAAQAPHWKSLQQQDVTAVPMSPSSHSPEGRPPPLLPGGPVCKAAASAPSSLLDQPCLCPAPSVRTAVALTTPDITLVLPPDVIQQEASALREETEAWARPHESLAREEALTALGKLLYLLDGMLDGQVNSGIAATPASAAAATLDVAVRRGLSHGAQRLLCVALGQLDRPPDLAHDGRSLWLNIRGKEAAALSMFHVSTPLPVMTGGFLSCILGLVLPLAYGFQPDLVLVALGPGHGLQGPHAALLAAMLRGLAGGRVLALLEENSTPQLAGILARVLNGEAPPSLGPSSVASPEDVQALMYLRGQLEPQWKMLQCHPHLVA
The data set is described as follows: Inhibition of recombinant HDAC10 (unknown origin) by homogeneous fluorescence release assay.

A further data set concerns the target Histone deacetylase 1 (Homo sapiens, UniProt Q13547). Nature of the data set: Inhibition of recombinant HDAC1 (unknown origin) by homogeneous fluorescence release assay.
The target of data set [3] is T4, Protein deacetylase HDAC6 (Homo sapiens, UniProt Q9UBN7).
T4 sequence (Q9UBN7 whole entry): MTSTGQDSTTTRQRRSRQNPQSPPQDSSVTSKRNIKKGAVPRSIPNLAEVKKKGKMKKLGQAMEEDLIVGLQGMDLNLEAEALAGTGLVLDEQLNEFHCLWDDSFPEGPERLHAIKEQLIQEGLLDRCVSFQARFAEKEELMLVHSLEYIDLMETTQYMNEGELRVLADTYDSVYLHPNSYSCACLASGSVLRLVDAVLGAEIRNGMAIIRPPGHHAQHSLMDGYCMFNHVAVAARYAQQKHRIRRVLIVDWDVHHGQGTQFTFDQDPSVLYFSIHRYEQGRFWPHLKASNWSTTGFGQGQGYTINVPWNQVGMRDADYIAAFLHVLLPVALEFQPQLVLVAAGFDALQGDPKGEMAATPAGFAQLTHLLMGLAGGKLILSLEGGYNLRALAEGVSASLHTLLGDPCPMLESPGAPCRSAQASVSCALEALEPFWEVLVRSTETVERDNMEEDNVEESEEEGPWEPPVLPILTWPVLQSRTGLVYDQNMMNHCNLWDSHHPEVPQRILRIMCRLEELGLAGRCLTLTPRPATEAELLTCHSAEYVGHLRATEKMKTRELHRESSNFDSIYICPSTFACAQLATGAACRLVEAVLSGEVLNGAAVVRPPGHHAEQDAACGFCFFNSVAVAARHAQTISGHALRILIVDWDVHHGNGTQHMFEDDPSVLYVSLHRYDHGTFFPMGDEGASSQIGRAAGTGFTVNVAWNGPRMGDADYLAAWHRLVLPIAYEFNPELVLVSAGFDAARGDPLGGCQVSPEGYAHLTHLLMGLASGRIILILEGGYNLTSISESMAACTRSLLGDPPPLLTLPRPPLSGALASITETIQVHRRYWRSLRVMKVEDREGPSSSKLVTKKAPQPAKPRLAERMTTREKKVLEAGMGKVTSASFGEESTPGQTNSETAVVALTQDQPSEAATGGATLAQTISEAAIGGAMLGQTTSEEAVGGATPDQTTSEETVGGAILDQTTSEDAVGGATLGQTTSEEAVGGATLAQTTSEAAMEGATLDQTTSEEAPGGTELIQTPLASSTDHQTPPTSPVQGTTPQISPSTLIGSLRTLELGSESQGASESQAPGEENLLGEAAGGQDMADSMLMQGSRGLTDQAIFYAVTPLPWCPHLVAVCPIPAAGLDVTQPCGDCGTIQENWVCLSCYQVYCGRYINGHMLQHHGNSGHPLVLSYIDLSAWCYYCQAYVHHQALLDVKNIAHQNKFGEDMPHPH
The data set is described as follows: Inhibition of recombinant HDAC6 (unknown origin) by homogeneous fluorescence release assay.

Chain of Histone deacetylase 1 (Q13547 whole entry): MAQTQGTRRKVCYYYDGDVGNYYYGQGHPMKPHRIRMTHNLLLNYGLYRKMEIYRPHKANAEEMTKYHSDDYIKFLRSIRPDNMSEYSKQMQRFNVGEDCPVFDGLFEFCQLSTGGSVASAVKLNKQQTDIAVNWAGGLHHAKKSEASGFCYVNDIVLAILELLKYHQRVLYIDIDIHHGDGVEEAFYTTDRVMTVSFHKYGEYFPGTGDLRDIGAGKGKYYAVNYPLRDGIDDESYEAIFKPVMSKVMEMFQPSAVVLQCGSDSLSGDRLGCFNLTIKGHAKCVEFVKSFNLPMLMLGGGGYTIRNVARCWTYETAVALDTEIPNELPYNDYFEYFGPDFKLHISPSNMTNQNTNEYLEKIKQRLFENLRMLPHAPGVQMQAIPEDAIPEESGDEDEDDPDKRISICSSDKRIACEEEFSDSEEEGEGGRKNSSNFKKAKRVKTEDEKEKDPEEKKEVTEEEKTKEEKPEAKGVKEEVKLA

Regarding `O=C(/C=C/c1ccc(NC(=O)C(Cc2ccccc2)c2ccccc2)cn1)NO` (stereo unspecified), the IC50 at Histone deacetylase 11 worked out at 10200 nM; at Histone deacetylase 8 it was 610 nM; in data set [2], 1800 nM; at Histone deacetylase 1, 1420 nM; in data set [3] it was 10 nM. Moreover, in data set [1], the Activity entry is on record as “Toxic”.
